Each block holds one compound with its values, some of them ahead of it. Calls of active or inactive are those of the source. No cut-off for these calls is given here.
Tests used:
Monocyte [1] = assay: Inhibition of COX-2 expression in LPS/INF-gamma-stimulated human primary monocytes up to 30 uM by ELISA; type: functional
Monocyte [2] = assay: Inhibition of COX-2 gene expression in LPS/INF-gamma-stimulated human primary monocytes up to 30 uM by RT-PCR analysis; type: functional
Monocyte [3] = assay: Inhibition of IL1-beta expression in LPS/INF-gamma-stimulated human primary monocytes up to 30 uM by ELISA; type: functional
Monocyte [4] = assay: Inhibition of IL1-beta expression in LPS/INF-gamma-stimulated human primary monocytes by ELISA; type: functional
Monocyte [5] = assay: Inhibition of IL-6 gene expression in LPS/INF-gamma-stimulated human primary monocytes up to 30 uM by RT-PCR analysis; type: functional
Monocyte [6] = assay: Inhibition of IL-6 expression in LPS/INF-gamma-stimulated human primary monocytes up to 30 uM by ELISA; type: functional
Monocyte [7] = assay: Inhibition of COX-2 expression in LPS/INF-gamma-stimulated human primary monocytes by ELISA; type: functional
ELAV-like protein 1 [8] = molecular target: T1, ELAV-like protein 1 (Homo sapiens, UniProt Q15717); assay: Binding affinity recombinant HuR RRM1/RRM2 domain by confocal fluctuation spectroscopy
Outline: (§1)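 Binding followed as fluorescence anisotropy by 2D-FIDA, converted to fraction bound. Inhibition curves simulated from the fitted HuR–RNA Kd, with actual RNA, HuR and compound levels as boundary conditions. Ten measurements averaged; at least three independent experiments.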

[9] = molecular target: Myosin light chain kinase, smooth muscle (Homo sapiens, UniProt Q15746); assay: Inhibition of MYLK
Monocyte [10] = assay: Inhibition of IL1-beta gene expression in LPS/INF-gamma-stimulated human primary monocytes by RT-PCR analysis
ELAV-like protein 1 [11] = molecular target: T1, ELAV-like protein 1; assay: Inhibition of recombinant full length HuR assessed as inhibition of protein-IL-2 A/U-rich element interaction-associated release of particle number at 2 uM by 2D-FIDA
ELAV-like protein 1 [12] = molecular target: T1, ELAV-like protein 1; assay: Inhibition of recombinant HuR RRM1/RRM2 domain assessed as protein dimerization with TMR-labeled A/U-rich element of TNFalpha by confocal fluctuation spectroscopy
PBMC [13] = assay: Inhibition of HuR in anti-CD3 and anti-CD28-stimulated human PBMC assessed as reduction of cytoplasmic protein level at 25 uM after 48 hrs by confocal microscopy; type: functional, cell-based
ELAV-like protein 1 [14] = molecular target: T1, ELAV-like protein 1; assay: Inhibition of recombinant HuR RRM1/RRM2 domain assessed as protein interaction with TMR-labeled A/U-rich element of IL-2 by confocal fluctuation spectroscopy; outline: as §1
Monocyte [15] = assay: Inhibition of IL-6 expression in LPS/INF-gamma-stimulated human primary monocytes by ELISA; type: functional
ELAV-like protein 1 [16] = molecular target: T1, ELAV-like protein 1; assay: Inhibition of recombinant HuR RRM1/RRM2 domain assessed as protein dimerization with TMR-labeled A/U-rich element of IL-2 by confocal fluctuation spectroscopy
[17] = Cytotoxicity against human PBMC assessed as cell viability at 25 uM after 48 hrs relative control; type: cell-based; conditions: read-out: Activity
Outline: (§2)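 Freshly isolated human PBMCs activated with soluble anti-CD3 plus anti-CD28 and exposed to compound for 48 h. Viability expressed as percent of DMSO control.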

Monocyte [18] = assay: Inhibition of COX-2 gene expression in LPS/INF-gamma-stimulated human primary monocytes by RT-PCR analysis
ELAV-like protein 1 [19] = molecular target: T1, ELAV-like protein 1; assay: Inhibition of recombinant HuR RRM1/RRM2 domain assessed as protein interaction with TMR-labeled A/U-rich element of TNFalpha by confocal fluctuation spectroscopy; outline: as §1
Monocyte [20] = assay: Inhibition of IL-6 gene expression in LPS/INF-gamma-stimulated human primary monocytes by RT-PCR analysis
PBMC [21] = assay: Inhibition of HuR in anti-CD3 and anti-CD28-stimulated human PBMC assessed as reduction of cytoplasmic protein level after 48 hrs by confocal microscopy; type: functional, cell-based
[22] = Cytotoxicity against human PBMC assessed as cell viability at 50 uM after 48 hrs relative control; type: cell-based; conditions: read-out: Activity; outline: as §2
Monocyte [23] = assay: Inhibition of IL1-beta gene expression in LPS/INF-gamma-stimulated human primary monocytes up to 30 uM by RT-PCR analysis; type: functional

T1 sequence (Q15717 whole entry, the tested form may be a part): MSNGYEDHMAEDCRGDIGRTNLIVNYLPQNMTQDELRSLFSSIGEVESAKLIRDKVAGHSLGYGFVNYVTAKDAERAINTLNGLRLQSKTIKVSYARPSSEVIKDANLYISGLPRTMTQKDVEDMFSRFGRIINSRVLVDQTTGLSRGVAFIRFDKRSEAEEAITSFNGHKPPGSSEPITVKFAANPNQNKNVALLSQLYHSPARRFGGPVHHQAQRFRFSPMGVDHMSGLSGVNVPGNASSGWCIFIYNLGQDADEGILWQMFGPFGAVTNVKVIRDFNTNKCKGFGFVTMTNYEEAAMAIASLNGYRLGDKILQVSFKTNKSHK
Myosin light chain kinase, smooth muscle, sequence (Q15746 whole entry): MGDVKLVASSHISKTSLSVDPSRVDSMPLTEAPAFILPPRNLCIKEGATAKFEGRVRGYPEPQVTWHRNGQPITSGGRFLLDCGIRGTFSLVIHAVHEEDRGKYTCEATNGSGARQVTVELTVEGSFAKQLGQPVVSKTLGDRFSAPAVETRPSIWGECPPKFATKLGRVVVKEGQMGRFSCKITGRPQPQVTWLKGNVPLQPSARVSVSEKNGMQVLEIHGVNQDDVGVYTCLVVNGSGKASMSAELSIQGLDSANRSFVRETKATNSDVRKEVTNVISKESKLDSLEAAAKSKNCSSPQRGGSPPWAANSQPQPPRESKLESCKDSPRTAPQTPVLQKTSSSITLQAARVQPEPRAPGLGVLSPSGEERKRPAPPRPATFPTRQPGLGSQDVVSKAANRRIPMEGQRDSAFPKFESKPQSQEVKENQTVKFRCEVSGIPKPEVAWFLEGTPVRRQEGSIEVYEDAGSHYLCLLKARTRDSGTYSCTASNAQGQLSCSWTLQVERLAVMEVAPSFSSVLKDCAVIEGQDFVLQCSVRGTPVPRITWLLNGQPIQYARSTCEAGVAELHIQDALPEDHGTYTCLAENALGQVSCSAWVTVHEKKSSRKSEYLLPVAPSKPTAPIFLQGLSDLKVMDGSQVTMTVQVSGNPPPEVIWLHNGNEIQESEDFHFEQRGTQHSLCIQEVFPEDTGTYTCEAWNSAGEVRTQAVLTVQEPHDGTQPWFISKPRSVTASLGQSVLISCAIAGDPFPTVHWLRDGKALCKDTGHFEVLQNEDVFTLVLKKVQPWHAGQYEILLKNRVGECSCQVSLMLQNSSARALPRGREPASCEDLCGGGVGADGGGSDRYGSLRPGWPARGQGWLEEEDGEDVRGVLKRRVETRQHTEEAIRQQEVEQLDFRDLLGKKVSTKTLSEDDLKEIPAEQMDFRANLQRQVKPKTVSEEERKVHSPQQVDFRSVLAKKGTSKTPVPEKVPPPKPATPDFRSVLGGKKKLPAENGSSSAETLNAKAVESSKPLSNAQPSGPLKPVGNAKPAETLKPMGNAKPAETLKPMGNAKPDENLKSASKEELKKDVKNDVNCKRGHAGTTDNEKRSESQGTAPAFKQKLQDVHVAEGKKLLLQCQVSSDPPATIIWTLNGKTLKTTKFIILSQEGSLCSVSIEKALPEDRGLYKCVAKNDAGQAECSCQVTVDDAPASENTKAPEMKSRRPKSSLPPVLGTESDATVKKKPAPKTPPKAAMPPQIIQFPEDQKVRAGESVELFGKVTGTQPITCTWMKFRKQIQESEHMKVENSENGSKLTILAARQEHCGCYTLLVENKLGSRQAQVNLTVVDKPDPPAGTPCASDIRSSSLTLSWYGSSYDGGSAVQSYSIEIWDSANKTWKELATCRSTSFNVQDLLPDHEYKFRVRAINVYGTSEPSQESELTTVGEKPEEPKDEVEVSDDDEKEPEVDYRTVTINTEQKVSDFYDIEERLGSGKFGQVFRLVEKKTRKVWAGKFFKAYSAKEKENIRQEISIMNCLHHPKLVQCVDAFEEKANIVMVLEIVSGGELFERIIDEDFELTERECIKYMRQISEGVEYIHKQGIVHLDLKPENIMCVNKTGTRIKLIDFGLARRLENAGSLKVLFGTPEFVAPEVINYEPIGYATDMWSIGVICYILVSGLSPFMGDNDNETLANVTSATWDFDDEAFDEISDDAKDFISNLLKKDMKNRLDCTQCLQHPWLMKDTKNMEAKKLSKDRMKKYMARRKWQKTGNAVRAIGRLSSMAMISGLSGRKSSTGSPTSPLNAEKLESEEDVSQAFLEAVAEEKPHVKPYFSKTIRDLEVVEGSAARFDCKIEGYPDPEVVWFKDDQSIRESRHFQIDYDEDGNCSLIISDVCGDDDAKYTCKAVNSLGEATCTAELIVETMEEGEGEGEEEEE

SMILES: Cc1cc(O)cc2oc(Cc3cc(O)cc(=O)o3)cc(=O)c12
inhibition (Monocyte [1]): inactive
inhibition (Monocyte [2]): inactive
inhibition (Monocyte [3]): inactive
inhibition (Monocyte [4]): inactive
inhibition (Monocyte [5]): inactive
inhibition (Monocyte [6]): inactive

Kd (ELAV-like protein 1 [8]): 420 nM
IC50 [9]: 10000 nM
IC50 (Monocyte [10]): 3700 nM
inhibition (ELAV-like protein 1 [11]): Active
Kd (ELAV-like protein 1 [12]): 0.1 nM
Kd (ELAV-like protein 1 [14]): 230 nM
Kd (ELAV-like protein 1 [16]): 0.1 nM
IC50 (Monocyte [18]): 2100 nM
Kd (ELAV-like protein 1 [19]): 14 nM
IC50 (Monocyte [20]): 2400 nM
SMILES: Cc1occ2c1C(=O)c1c(O)ccc(O)c1C2
inhibition (Monocyte [7]): Dose-dependent effect
inhibition (Monocyte [4]): Dose-dependent effect
inhibition (PBMC [13]): inactive
inhibition (Monocyte [15]): Dose-dependent effect
viability at 48 h, 25 µM [17]: 94%

SMILES: Cc1cc(O)c2c(O)cccc2c1-c1cc(=O)cc(O)o1 [DEHYDROMUTACTIN]
inhibition (Monocyte [1]): inactive
inhibition (Monocyte [2]): inactive
inhibition (PBMC [21]): Dose-dependent effect
inhibition (Monocyte [3]): inactive
inhibition (Monocyte [4]): inactive
viability at 48 h, 50 µM [22]: 97%
inhibition (Monocyte [5]): inactive
inhibition (Monocyte [23]): inactive
inhibition (Monocyte [6]): inactive

SMILES: Cc1cc(O)cc2cc3c(c(O)c12)C(=O)CCC3O (stereo unspecified)
inhibition (PBMC [21]): inactive

Reference: ChEMBL document CHEMBL1240329, “Identification and mechanistic characterization of low-molecular-weight inhibitors for HuR” (Nat Chem Biol, 2007)
